The values below come from article PMC10447992 (Heliyon, 2023).

Data set [1] is described as follows: MTT cytotoxicity assay, WISH cell line. Type of data set: cell-based. Particulars: human, WISH cells (human amnion). In outline:
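WISH cells (ATCC via VACSERA) grown in RPMI-1640 with 10% fetal bovine serum at 37 °C, 5% CO2. Seeded at 1.0 × 10^4 cells/well for 48 h, then treated 24 h with a range of concentrations. MTT (5 mg/mL stock) added for 4 h, formazan dissolved in DMSO, A570 read. Viability given as % of untreated cells. IC50 in μg/mL is the concentration giving 50% inhibition versus untreated cells. Doxorubicin reference.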

Data set [2] is described as follows: Antioxidant activity screening by ABTS method. As to conditions: ABTS radical scavenging, 6 min incubation, absorbance at 734 nm. Summed up: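 ABTS radical made from 7 mM ABTS plus 140 mM […], left in the dark at room temperature for 16 h, then diluted 1:44 (v/v) in water. Equal volumes of radical solution and sample mixed in microplate and held 6 min at room temperature. Absorbance read at 734 nm against 100% methanol. Percent inhibition calculated by formula; L-ascorbic acid as reference.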

Broadly, the IC50 is the concentration that gives 50% inhibition. Low values mean greater potency, high ones weaker potency. As to `COc1cccc2c1C(=O)c1c(O)c3c(c(O)c1C2=O)C[C@@](O)(C(=O)CO)C[C@@H]3O[C@H]1C[C@H](N)[C@H](O)[C@H](C)O1` [DOX, doxorubicin], in data set [1], the IC50 at 24 h amounted to 3.18 ± 0.2 µM.

For the compound `O=C1O[C@H]([C@@H](O)CO)C(O)=C1O` [L-Ascorbic acid], in data set [2], the “ABTS Inhibition %” value turned out to be 88.8%.
